ChEMBL document CHEMBL1157178, “Novel thiosemicarbazone derivatives as potential antitumor agents: Synthesis, physicochemical and structural properties, DNA interactions and antiproliferative activity” (Bioorg Med Chem, 2008)
The source made the active and inactive calls. The calls are words filed in the database; no cut-off is given here.

Legend:
MIA PaCa-2 = test: Antiproliferative activity against human MiaPaCa2 cells after 72 hrs by MTT test; type: functional, cell-based; conditions: MIA PaCa-2, 72 h
Outline: (§1)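 Cells grown as monolayers in DMEM with 10% FBS, 2 mM L-glutamine, penicillin and streptomycin at 37 °C, 5% CO2. Seeded on day 0 at 1 · 10⁴/mL (HeLa, Hep-2, MiaPaCa-2, SW620), 2 · 10⁴/mL (MCF-7) or 3 · 10⁴/mL (WI 38). Five dilutions (10^-8 to 5 · 10^-6 mol/l), 72 h, MTT read-out. Quadruplicate, three experiments. IC50 by linear regression of percentage growth.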

WI-38 = test: Antiproliferative activity against human WI38 cells after 72 hrs by MTT test; type: functional, cell-based; conditions: WI-38, 72 h; outline: as §1
HEp-2 = test: Antiproliferative activity against human Hep2 cells after 72 hrs by MTT test; type: functional, cell-based; conditions: HEp-2, 72 h; outline: as §1
MCF7 = test: Antiproliferative activity against human MCF7 cells after 72 hrs by MTT test; type: functional, cell-based; conditions: MCF7, 72 h; outline: as §1
SW-620 = test: Antiproliferative activity against human SW620 cells after 72 hrs by MTT test; type: functional, cell-based; conditions: SW-620, 72 h; outline: as §1
DNA = test: Binding affinity to calf thymus DNA in aqueous solution at pH 7.0 by thermal denaturation; type: nucleic-acid assay; conditions: Bos taurus
Outline: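 ct-DNA in sodium cacodylate buffer, pH 7.0, I = 0.05 mol dm^-3, concentration taken as phosphate. Compound added at r[compd]/[ct-DNA] = 0.3. Melting followed by absorbance at 260 nm, with ligand absorbance subtracted and curves normalized. Tm taken as the transition midpoint (first derivative or tangent method). ΔTm = Tm(complex) − Tm(free DNA), averaged over at least two runs.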

HeLa = test: Antiproliferative activity against human HeLa cells after 72 hrs by MTT test; type: functional, cell-based; outline: as §1

Structure (SMILES) | IC50 (MIA PaCa-2) [µM] | IC50 (WI-38) [µM] | IC50 (HEp-2) [µM] | IC50 (MCF7) [µM] | IC50 (SW-620) [µM] | Activity (DNA) | IC50 (HeLa) [µM]
CCN(CC)c1ccc(/C=N/NC(=S)Nc2ccccc2)c(O)c1 | 0.2 | 0.3 | 0.3 | 1.2 | 0.6 | inactive | 0.7
CCN(CC)c1ccc(/C=N/NC(N)=S)c(O)c1 | > 5 | 0.2 | 0.9 | 0.4 | 3 |  | 2
COc1cccc(/C=N/NC(=S)Nc2ccccc2)c1O | 2.5 | 1.4 | 1.6 | 3 | 1.6 |  | 1.7
NC(=S)N/N=C/c1c(O)ccc2ccccc12 | > 5 | ≥ 5 | 0.2 | > 5 | 4.7 |  | 0.2
NC(=S)N/N=C/c1ccccc1O | > 5 | ≥ 5 | ≥ 5 | ≥ 5 | > 5 | inactive | ≥ 5
Oc1ccccc1/C=N/NC(=S)Nc1ccccc1 | 2.4 | 1.3 | 2.4 | 4 | 2 | inactive | 1.5
